Test results reported in PubChem BioAssay AID652011 (Sanford-Burnham Center for Chemical Genomics, 2013).

Molecular target: Hypoxia-inducible factor 1-alpha (Homo sapiens) (UniProt Q16665)
Assay: HIF reporter inhibition across pancreatic and renal lines – cell-based, luminescence, MIAPaCa-2, 786-0, panel, SAR follow-up (AID 652011)
Conditions: MIAPaCa-2/PANC HIF reporter, luciferase luminescence, desferoxamine, overnight, HIF1a, run 1; at 99 µM (top of the series)
Summary of the method: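 Also added: desferoxamine added before compound. Dosing: compounds from 10 mM and 0.3125 mM stocks, 1% DMSO final. Timing: overnight seeding and compound exposure, 37 °C, 5% CO2, 10-min detection. Detection: luciferase luminescence with One-Glo reagent.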

Hypoxia-inducible factor 1-alpha (Homo sapiens), sequence (Q16665 whole entry, looked up): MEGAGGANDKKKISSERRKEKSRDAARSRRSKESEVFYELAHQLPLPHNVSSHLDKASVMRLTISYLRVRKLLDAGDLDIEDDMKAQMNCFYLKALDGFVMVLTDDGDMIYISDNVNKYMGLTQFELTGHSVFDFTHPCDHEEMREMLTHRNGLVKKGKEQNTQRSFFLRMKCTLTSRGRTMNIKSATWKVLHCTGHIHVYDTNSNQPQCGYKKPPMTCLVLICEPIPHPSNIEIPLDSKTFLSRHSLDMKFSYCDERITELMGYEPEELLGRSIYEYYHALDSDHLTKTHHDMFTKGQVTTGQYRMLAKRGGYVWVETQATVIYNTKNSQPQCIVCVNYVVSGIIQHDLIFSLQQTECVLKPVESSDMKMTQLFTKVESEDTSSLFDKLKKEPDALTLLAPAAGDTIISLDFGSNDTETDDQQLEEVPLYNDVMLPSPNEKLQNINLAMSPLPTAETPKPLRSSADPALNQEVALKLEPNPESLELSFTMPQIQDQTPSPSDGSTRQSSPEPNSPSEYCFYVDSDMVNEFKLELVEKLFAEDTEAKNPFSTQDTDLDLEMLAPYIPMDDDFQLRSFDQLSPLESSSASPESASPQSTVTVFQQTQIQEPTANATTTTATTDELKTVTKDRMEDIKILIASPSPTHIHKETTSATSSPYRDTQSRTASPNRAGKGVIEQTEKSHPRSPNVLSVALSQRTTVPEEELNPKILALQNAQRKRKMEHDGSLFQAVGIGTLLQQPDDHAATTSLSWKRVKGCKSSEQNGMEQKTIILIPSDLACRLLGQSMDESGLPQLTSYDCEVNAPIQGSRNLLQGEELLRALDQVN

| SMILES | inhibition [%] |
| --- | --- |
| CCNC(=O)CCc1nc(-c2cccc(C)c2)no1 | -31.4 |
| CCC(C)NC(=O)CCc1nc(-c2ccc(C(C)(C)C)cc2)no1 (stereo not given) | -78.9 |
| CC(C)(C)c1ccc(-c2noc(CCC(=O)N3CCOCC3)n2)cc1 | -34.2 |
| CCc1ccc(-c2noc(CCC(=O)NC(C)CC)n2)cc1 (stereo not given) | -51.7 |
| CC(C)(C)c1ccc(-c2noc(CCC(=O)NC3CCCCC3)n2)cc1 | 41.6 |
| CCNC(=O)CCc1nc(-c2c(Cl)cccc2Cl)no1 | 13.2 |
| CCNC(=O)CCc1nc(-c2ccc(CC)cc2)no1 | -35.2 |
| COC(=O)CCc1nc(-c2ccc(C(C)(C)C)cc2)no1 | 92.2 |
| CCNC(=O)CCc1nc(-c2cccc(F)c2)no1 | -22 |
| CNC(=O)CCc1nc(-c2ccc(C(C)C)cc2)no1 | -38.5 |
